High-throughput results as filed in PubChem.
Rows were chosen to be rich in hits. Some 8.9% of all compounds tested hit in one or more screens of this group.
bCat nuc transl = alters nuclear translocation of beta-catenin in HeLa cells. immunofluorescence imaging. nuclear translocation activity, % at 5 µM. actives 0.3% (n = 190,000);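 active = nuclear translocation activity above 50% at 5 µM, with a well cell count of 50 or more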;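 note: per-cell ratio of nuclear to cytoplasmic median beta-catenin stain intensity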
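Test system: human HeLa cell line; Doses: 5 µM primary, 0.02–20 µM confirmation; Incubation: 24 h compound exposure, 37°C; Detection: beta-catenin immunofluorescence imaging with DAPI; Read-out: beta-catenin nuclear/cytoplasmic ratio, % activation.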
Dynein cargo inh = blocks dynein driven cargo transport along microtubules. 3617.4 mouse cells, GR-EGFP nuclear translocation imaging; test concentration mostly 20 µM; stimulated with dexamethasone, 1 µM; active compounds read low. z-score, hits read low. actives 0.47% (n = 220,000). AID 1381;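 active = plate z-score of nuclear minus cytoplasmic receptor signal below a set negative limit, without overly bright fluorescence or cell loss, cut at about -3.5 in these data, passing the limit was not always enough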;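 note: z-score of nuclear minus cytoplasmic ring GR-EGFP intensity difference per well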
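medium = tetracycline-free induction medium containing charcoal-stripped FBS | also added = 1.0 µM final dexamethasone stimulus | schedule = 48 h induction, 1 h compound, 30 min dex at 37 °C | technique = fixed, Hoechst-stained cells imaged at 10x for EGFP | measure = GR-EGFP nuclear translocation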
L major viab = inhibitors of Leishmania major promastigote growth. AID 1063. inhibition, % at 10 µM. actives 9% (n = 200,000). Leishmania major promastigotes, resazurin fluorescence viability; in the data active = inhibition above about 50%;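 note: promastigotes grown with compound for 44 hours at 28 °C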
HSV augment = increases HSV replication in cells | actives 0.005% (n = 220,000) | maximum fold increase | HSV replication augmentation in cells, fold increase; in the data active = maximum fold increase above about 1.5; tested in PC3 cells
MT stabilize HCS = microtubule stabilizers in HeLa cells | AID 2205 | HeLa tubulin immunostaining HCS, 24 h; share of cells brighter than vehicle mean+2SD | % tubulin-high responders, % at 10 µM | actives 0.83% (n = 200,000);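 active = plate Z-score above 3 for both tubulin-high and condensed-nucleus cell shares, with cell loss under 80%, at 10 µM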;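 note: anti alpha tubulin signal scored within the nucleus-defined area of each cell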
Numbers stand for hits; . = inactive; / = no result shown.

SMILES | bCat nuc transl | Dynein cargo inh | L major viab | HSV augment | MT stabilize HCS
O=C(COC(=O)c1ccc2[nH]c3c(c2c1)CCCC3)Nc1ccccc1Cl | . | . | . | . | .
CN1CCN(C2=Cc3ccccc3Sc3cc(F)c(Cl)cc32)CC1 | / | . | 93 | . | .
Cc1ccc(NC(=O)CC(=O)c2ccc([N+](=O)[O-])cc2)cc1S(=O)(=O)Nc1cccc(Cl)c1 | . | . | 51 | . | .
Cn1cc(CNCc2cnc3ccccn23)c(-c2ccc(Oc3ccccc3)cc2)n1 | . | . | . | . | .
CC1CN(CCn2cnc3c(N)ncnc32)CC(C)O1 (centres undefined) | . | . | / | . | /
O=C1c2ccccc2C(=O)C1C1=Nc2ccccc2NC(c2ccccc2)C1 (centres undefined) | . | . | . | . | .
CSCCC(NC(=O)c1ccc(Cl)cc1)C(=O)OCC(=O)Nc1cc(Cl)ccc1C#N (centres undefined) | / | . | 53.9 | . | .
O=c1oc2ccccc2c(N2CCCCC2)c1CN1CCCC1 | . | . | . | . | .
COC(=O)c1ccc(NC(=O)Cc2ccc(C)cc2)cc1 | . | . | 65 | . | .
Cc1nc(NC(=O)c2ccccc2)sc1Cc1ccc2c(c1)OCO2 | / | . | . | . | 11.2
O=S(=O)(Nc1ccc(O)c(CN2CCCCC2)c1)c1ccccc1 | . | . | 99 | . | .
COc1cccc(/C=N/n2c(SC)nnc2-c2ccccc2)c1O | 90.3 | . | . | / | .
Cc1c(CN(C)C)c2c(n1Cc1ccccc1)C(=O)c1ccccc1-2 | . | . | 75 | . | .
CCNc1nc(C)nc2c1oc1ccccc12 | . | . | . | . | .
O=C(N/N=C\c1ccc2c(c1)OCO2)c1ccc(Cn2cc(Br)c([N+](=O)[O-])n2)o1 | . | . | 83 | . | .
COc1ccc(-c2cn3cccnc3n2)cc1NC(=O)CC(C)C | . | . | . | . | .
CCOc1ccccc1C(=O)NC(C)c1ccc2c(c1)OCO2 (centres undefined) | . | . | . | . | 42
CS(=O)(=O)N(CC(=O)N1CCN(C(c2ccccc2)c2ccccc2)CC1)C1CCCCC1 | . | . | 92 | . | .
CCN1CCc2nc(NC(=O)c3ccc4c(c3)OCCO4)sc2C1 | . | . | . | . | .
CCOC(=O)c1cc(-c2ccccc2)sc1NC(=O)C(C)OC(=O)c1cccnc1Cl (centres undefined) | . | . | . | . | .
C=CCN(C(=O)CCC(=O)Nc1cc(C)on1)C(C(=O)NC(C)(C)C)c1cccc(OC)c1OC (centres undefined) | . | . | . | . | .
COc1ccc(Nc2nc(Cl)nc(N3CCN(c4ccc(OC)cc4)CC3)n2)cc1 | . | . | 53 | . | .
Cc1nn(-c2ccccc2)c(C)c1/C=N/NC(=O)c1cc(-c2ccc(Br)s2)[nH]n1 | . | . | 55.7 | . | .
O=C(NC1CCCC1)C(c1ccncc1)N(CCCN1CCOCC1)C(=O)c1ccc(-c2ccccc2)[nH]1 (centres undefined) | . | . | . | . | .
COc1ccccc1Cn1c(/C=C/c2ccccc2)nc2ccccc21 | . | . | . | . | .
SMILES | bCat nuc transl | Dynein cargo inh | L major viab | HSV augment | MT stabilize HCS
CCN(CC)CCNc1ncnc2c1sc1nc(N3CCCC3)c3c(c12)CC(C)(C)OC3 | . | . | 100.5 | . | .
COc1cccc(-c2cc(C(=O)NCCCn3ccnc3)no2)c1 | . | . | 95.6 | . | .
CC(C)(C)NC(=O)C(c1ccncc1)N(Cc1ccc(F)cc1)C(=O)c1ccc(-c2ccccc2)[nH]1 (centres undefined) | . | . | 99 | . | .
O=C(/C=C/NNC(=O)c1ccccc1)c1ccc([N+](=O)[O-])cc1 | . | . | 79 | . | .
CC1CCN(CCCCOc2ccccc2[N+](=O)[O-])CC1 | . | . | 90 | . | .
COc1ccc(NC(=O)c2cc(-c3ccccc3)oc2C)cc1 | / | . | 56 | . | .
CCn1ccnc1CN1CCCC(CO)(Cc2cccc(OC)c2)C1 (centres undefined) | . | . | 95.5 | . | .
O=C(Cc1ccccc1)Nc1cc(Cl)ccc1Sc1ccccc1 | / | . | 60 | . | .
Cc1ccc(C(=O)NC2c3ccccc3-c3ccccc32)cc1 | 106 | . | . | . | 24
O=C1CCCN1CCC1CCN(C(=S)Nc2ccc(F)cc2)CC1 | / | . | . | . | .
CCOC(=O)c1[nH]c(C)c(C(=O)Nc2ccc(F)cc2)c1C | / | . | . | . | .
O=C(c1ccccc1)N1N=C(c2ccco2)CC1c1cccs1 (centres undefined) | . | . | . | . | .
Cc1cc(=O)oc2cc(OCC(=O)N3c4ccccc4CC3C)ccc12 (centres undefined) | . | . | . | . | 51
Nc1ccccc1NC1=CC(=O)CC(c2ccccc2)C1 (centres undefined) | / | . | . | . | .
Cc1ccc(-n2nc3c(c2NC(=O)/C=C\c2ccc4c(c2)OCO4)CSC3)c(C)c1 | . | . | 99 | / | .
Cn1[nH]c(C(F)(F)F)c(C=Nc2ccc(Cl)cc2)c1=O | . | . | . | . | .
O=C(NCC(c1ccco1)N1CCN(c2ccc(F)cc2)CC1)OCc1ccccc1 (centres undefined) | . | . | . | . | .
O=C(Nc1cccc(C(F)(F)F)c1)c1cccnc1N1CCCC1 | . | . | . | . | .
COc1cc(CN2CCN(Cc3ccc([N+](=O)[O-])cc3)CC2)c([N+](=O)[O-])cc1OC | . | . | 68 | . | .
OC(COc1ccc2c(c1)CCC2)CN1CCN(c2ccccc2F)CC1 (centres undefined) | . | . | 74.3 | . | .
Cc1ccc(NC(=O)CN2C(=O)CSC2=O)cc1 | . | . | . | . | .
Cc1ccc(OCC(=O)Nc2ccc3c(c2)OCCO3)cc1C | . | . | . | . | .
COCCN1C(=O)CC(NNC(=O)c2ccc(S(=O)(=O)N3CCCC3)cc2)C1=O (centres undefined) | . | . | . | . | .
COC(=O)c1c(C)oc2ccc(N(C(=O)c3ccncc3)S(=O)(=O)c3ccc(C)cc3)cc12 | 162 | . | . | . | .
CCN(CC)c1ccc(NC2=C(Cl)C(=O)c3ccccc3C2=O)cc1 | . | -4.42 | . | . | .
COc1ccc(CC2(CO)CCN(Cc3ccc4c(c3)CCO4)CC2)cc1 | . | . | 79.0 | . | .
COC(=O)c1ccccc1S(=O)(=O)N(Cc1cc2ccc(OC)cc2[nH]c1=O)CC1CCCO1 (centres undefined) | . | . | . | . | .
COC(=O)c1[nH]c2cc(OC)ccc2c1NC(=O)CCN1CCN(c2cccc(C)c2C)CC1 | . | . | . | . | .
COc1ccccc1NC(=O)N(CCN1CCOCC1)Cc1cc2cc(C)cc(C)c2[nH]c1=O | . | . | . | . | .
CCN(CC)S(=O)(=O)c1cc(NC(=O)C(C)Nc2ccccc2N2CCOCC2)ccc1C (centres undefined) | . | . | 71 | . | .
